Data published in ChEMBL document CHEMBL3526035, “Role of the intestinal peptide transporter PEPT1 in oseltamivir absorption: in vitro and in vivo studies” (Drug Metab Dispos, 2012).

Tests used:
[1] = AUC(0 to 24 hrs) in adult fed Sprague-Dawley rat at 30 mg/kg, po administered as 125 mM aqueous Gly-Sar solution by HPLC-tandem mass spectrometry; type: ADME, organism-based; design: time < 24 hr, dose 30 mg/kg, route oral; settings: plasma
How it was run: (§1)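 Sprague-Dawley males, 7-8 weeks, 243-283 g, jugular-cannulated, 3 days' recovery; fed (chow ad libitum). Single oral dose of 30 mg/kg (free base) at 10 ml/kg; 3 rats/group. Jugular blood taken at 0.25-24 h into K2EDTA with dichlorvos, kept on ice. Plasma analysed by validated LC-MS/MS (0.1-500 μg/l). Noncompartmental analysis; AUC by linear trapezoid, AUC0-∞ extrapolated using λz.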

[2] = AUC(0 to infinity) in adult fasted Sprague-Dawley rat at 30 mg/kg, po administered as water solution by HPLC-tandem mass spectrometry; type: ADME, organism-based; design: time infinity, dose 30 mg/kg, route oral; settings: plasma
How it was run: (§2)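 Adult male Sprague-Dawley rats (243-283 g), jugular-cannulated, fasted from 6 h before dosing through the 6-h study. Given 30 mg/kg orally (free base) at 10 ml/kg, n=3/group. Blood sampled at 0.25-6 h into K2EDTA with dichlorvos esterase inhibitor. Plasma assayed by LC-MS/MS (0.1-500 μg/l). Noncompartmental analysis: linear-trapezoid AUC; infinity extrapolation via log-linear terminal λz.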

[3] = Apparent oral clearance in healthy human at 150 mg, po administered as single dose by HPLC-tandem mass spectrometry under fed conditions; type: ADME, organism-based; settings: in vivo
How it was run: (§3)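 Open-label crossover in 18 healthy volunteers (9 male, 9 female, mean age 26). Each received marketed oseltamivir 150 mg orally, once fasted from midnight and once after a high-fat, high-calorie breakfast, with a 7-10 day washout. Plasma and urine collected over 0-72 h and analysed by HPLC-MS/MS. AUC and Cmax compared after log transformation.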

[4] = AUC(0 to 6 hrs) in adult fasted Sprague-Dawley rat at 30 mg/kg, po administered as solution in bovine milk by HPLC-tandem mass spectrometry; type: ADME, organism-based; design: time < 6 hr, dose 30 mg/kg, route oral; settings: in vivo; how it was run: as §2
[5] = Drug excretion in healthy human urine assessed as unchanged drug level at 150 mg, po administered as single dose by HPLC-tandem mass spectrometry under fed conditions; type: ADME, organism-based; settings: read-out: Drug excretion; how it was run: as §3
[6] = Drug uptake in CHOK1 cells expressing human PEPT1 at 5 to 100 uM after 10 mins by HPLC coupled with radiodetection analysis; type: ADME, cell-based, Cricetulus griseus; settings: chinese hamster, cho-k1, 10 min
[7] = Tmax in healthy human at 150 mg, po administered as single dose by HPLC-tandem mass spectrometry under fasting conditions; type: ADME, organism-based; settings: in vivo
How it was run: (§4)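 Open-label crossover food-effect study in 18 healthy volunteers (9 male, 9 female, mean age 26). Each received a single 150 mg oral dose of the marketed formulation, once fasting from midnight and once after a high-fat, high-calorie breakfast, separated by a 7–10 day washout. Plasma and urine were collected over 0–72 h and assayed by HPLC-MS/MS for oseltamivir and carboxylate.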

[8] = Cmax in adult fed Sprague-Dawley rat at 30 mg/kg, po administered as solution in bovine milk by HPLC-tandem mass spectrometry; type: ADME, organism-based; design: dose 30 mg/kg, route oral; settings: in vivo
How it was run: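 Adult cannulated Sprague-Dawley rats, fasted (from 6 h predose) or fed, dosed orally at 30 mg/kg (10 ml/kg), 3 per group. Serial jugular plasma with dichlorvos stabilisation, measured by LC-MS/MS. Cmax read graphically from the concentration-time profile.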

[9] = Tmax in juvenile fasted Sprague-Dawley rat at 30 mg/kg, po administered as solution in bovine milk by HPLC-tandem mass spectrometry; type: ADME, organism-based; design: dose 30 mg/kg, route oral; settings: in vivo
How it was run: (§5)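 Seven-day-old Sprague-Dawley pups, males and females, 15 per group, were gavaged with 30 mg/kg (10 ml/kg). Breast-fed pups stayed with their dams; fasted pups were removed from 8 h predose through 5 h. Cardiac blood was drawn under isoflurane at 0.25, 0.5, 1, 2 and 5 h (composite, n=3/time point), with dichlorvos added. Plasma was analyzed by HPLC-MS/MS and Tmax read graphically.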

[10] = Cmax in juvenile fasted Sprague-Dawley rat at 30 mg/kg, po administered as solution in bovine milk by HPLC-tandem mass spectrometry; type: ADME, organism-based; design: dose 30 mg/kg, route oral; settings: in vivo
How it was run: (§6)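 7-day-old Sprague-Dawley pups (9.7-18.9 g, both sexes), 15 per group. Given 30 mg/kg by oral gavage (10 ml/kg); breast-fed pups stayed with dams, fasted pups were removed 8 h before dosing. Blood taken by cardiac puncture under isoflurane at 0.25, 0.5, 1, 2 and 5 h, n=3 per time point (composite design). Dichlorvos-treated plasma assayed by LC-MS/MS; AUC0-5h by noncompartmental analysis.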

[11] = Tmax in adult fed Sprague-Dawley rat at 30 mg/kg, po administered as water solution by HPLC-tandem mass spectrometry; type: ADME, organism-based; design: dose 30 mg/kg, route oral; settings: in vivo
How it was run: (§7)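 Cannulated adult male Sprague-Dawley rats with chow ad libitum, 3 per vehicle, were given oral 30 mg/kg (10 ml/kg). Plasma analysis was by HPLC-MS/MS, with Tmax taken graphically from concentration-time profiles.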

[12] = Tmax in adult fed Sprague-Dawley rat at 30 mg/kg, po administered as 125 mM aqueous Gly-Sar solution by HPLC-tandem mass spectrometry; type: ADME, organism-based; design: dose 30 mg/kg, route oral; settings: in vivo; how it was run: as §7
[13] = AUC(0 to 24 hrs) in healthy human at 150 mg, po administered as single dose by HPLC-tandem mass spectrometry under fasting conditions; type: ADME, organism-based; design: dose 150 mg, time < 24 hr, route oral; settings: plasma; how it was run: as §3
[14] = Tmax in adult fasted Sprague-Dawley rat at 30 mg/kg, po administered as 125 mM aqueous Gly-Sar solution by HPLC-tandem mass spectrometry; type: ADME, organism-based; design: dose 30 mg/kg, route oral; settings: in vivo
How it was run: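 Male Sprague-Dawley rats (7–8 weeks, 243–283 g) had jugular-vein cannulas and 3 days' recovery. Fasting ran from 6 h predose through the 6 h study. Three rats per vehicle received 30 mg/kg oral (10 ml/kg). Blood was sampled 0.25–6 h into K2EDTA tubes with dichlorvos. Plasma was assayed by HPLC-MS/MS (0.1–500 µg/l). Tmax was read graphically (noncompartmental).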

[15] = Tmax in juvenile fasted Sprague-Dawley rat at 30 mg/kg, po administered as 125 mM aqueous Gly-Sar solution by HPLC-tandem mass spectrometry; type: ADME, organism-based; design: dose 30 mg/kg, route oral; settings: in vivo; how it was run: as §5
[16] = AUC(0 to 6 hrs) in adult fed Sprague-Dawley rat at 30 mg/kg, po administered as water solution by HPLC-tandem mass spectrometry; type: ADME, organism-based; design: time < 6 hr, dose 30 mg/kg, route oral; settings: plasma; how it was run: as §1
[17] = Cmax in juvenile breast-fed Sprague-Dawley rat at 30 mg/kg, po administered as water solution by HPLC-tandem mass spectrometry; type: ADME, organism-based; design: dose 30 mg/kg, route oral; settings: in vivo; how it was run: as §6
[18] = Drug uptake in CHOK1 cells expressing human PEPT1 incubated for 30s to 15 mins by HPLC coupled with radiodetection analysis; type: ADME, cell-based, Cricetulus griseus; settings: chinese hamster, cho-k1, 0.25 h
How it was run: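 Accumulation of [14C]oseltamivir or its carboxylate in CHO-PEPT1 versus CHO-K1 cells. Conditions varied: KH buffer (with MES) or Hanks' balanced salt solution, pH 5 or 6 readjusted after substrate addition, 30 s to 15 min at 37°C. Uptake was quenched with ice-cold PBS-BSA, followed by Triton X-100 lysis, scintillation counting, and BCA protein normalization. HPLC-radiodetection checked ester stability.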

[19] = Drug uptake in CHOK1 cells at pH 6 by HPLC coupled with radiodetection analysis; type: ADME, cell-based, Cricetulus griseus; settings: chinese hamster, cho-k1, pH 6
[20] = Terminal half life in healthy human at 150 mg, po administered as single dose by HPLC-tandem mass spectrometry under fed conditions; type: ADME, organism-based; settings: in vivo, read-out: beta t1/2 (converted); how it was run: as §4
[21] = AUC(0 to infinity) in adult fasted Sprague-Dawley rat at 30 mg/kg, po administered as solution in bovine milk by HPLC-tandem mass spectrometry; type: ADME, organism-based; design: time infinity, dose 30 mg/kg, route oral; settings: in vivo; how it was run: as §2

`CCC(CC)O[C@@H]1C=C(C(=O)O)C[C@H](N)[C@H]1NC(C)=O` [OSELTAMIVIR CARBOXYLATE] gave an AUC(0-t) at 24 h [1] of 4860 ng·h/mL, an AUC(0-inf) [2] of 6140 ng·h/mL and a CL/F [3] of 385 mL/min. The AUC(0-t) at 6 h [4] was 5810 ng·h/mL, the dose excreted [5] was 55.5% and the Drug uptake [6] was “Active”. The Tmax [7] was 4.37 h, the Cmax [8] was 1310 ng/mL and the Tmax [9] was 5 h. The Cmax [10] was 2460 ng/mL, the Tmax [11] was 0.75 h and the Tmax [12] was 1.42 h. It also gave an AUC(0-t) at 24 h [13] of 5540 ng·h/mL, a Tmax [14] of 1.17 h and a Tmax [15] of 2 h. For the same molecule, the AUC(0-t) at 6 h [16] was 3540 ng·h/mL, the Cmax [17] was 1500 ng/mL and the Drug uptake [18] was “Active”. The Drug uptake [19] was “Active”, the half-life [20] was 8.2 h and the AUC(0-inf) [21] was 6300 ng·h/mL.
`CCOC(=O)C1=C[C@@H](OC(CC)CC)[C@H](NC(C)=O)[C@@H](N)C1` [OSELTAMIVIR] gave an AUC(0-t) at 24 h [1] of 2830 ng·h/mL, an AUC(0-inf) [2] of 2710 ng·h/mL and a CL/F [3] of 9540 mL/min. The AUC(0-t) at 6 h [4] was 3010 ng·h/mL, the dose excreted [5] was 4.32% and the Drug uptake [6] was “Active”. The Tmax [7] was 0.806 h, the Cmax [8] was 1430 ng/mL and the Tmax [9] was 1 h. For the same molecule, the Cmax [10] was 7990 ng/mL, the Tmax [11] was 0.41 h and the Tmax [12] was 0.66 h. The AUC(0-t) at 24 h [13] was 238 ng·h/mL, the Tmax [14] was 0.25 h and the Tmax [15] was 0.5 h. For the same molecule, the AUC(0-t) at 6 h [16] was 2200 ng·h/mL, the Cmax [17] was 6140 ng/mL and the Drug uptake [18] was “Active”. The Drug uptake [19] was “Active”, the half-life [20] was 2.15 h and the AUC(0-inf) [21] was 3060 ng·h/mL.
